Source: ChEMBL document CHEMBL3877244, “Synthesis and biological evaluation of new aryl-alkyl(alkenyl)-4-benzylpiperidines, novel Sigma Receptor (SR) modulators, as potential anticancer-agents” (Eur J Med Chem, 2016)
Active and inactive are the calls of the source. The rule behind the calls is not given here.

Columns and labels:
[1] = target: Sigma non-opioid intracellular receptor 1 (Cavia porcellus, UniProt Q60492); test: Displacement of [3H]-pentazocine from sigma 1 receptor in guinea pig brain cortical membrane after 120 mins by scintillation counting analysis; type: cell membranes
In short: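 Nonspecific binding defined with unlabeled (+)-pentazocine. Filtration, then scintillation counting. IC50 by nonlinear regression, converted to Ki by Cheng–Prusoff.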

[2] = Displacement of [3H]-DTG from sigma 2 receptor in rat liver after 120 mins by scintillation counting analysis
In short: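 Rat liver homogenate (150 µg) incubated 120 min at room temperature with 3 nM [³H]-DTG in 50 mM Tris-HCl pH 8.0. (+)-Pentazocine 100 nM masked S1R; haloperidol 10 µM defined nonspecific binding. Ki by Cheng–Prusoff from IC50.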

[3] = Cytotoxicity against human Paca3 cells assessed as decrease in cell viability under starvation condition after 24 hrs by MTS assay; type: functional, cell-based; details: Paca3, 24 h
In short: (§1)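 Cells starved 24 h in low-glucose medium without FCS, then treated 24 h with compound in serum-free conditions. MTS read-out, OD 490 nm, expressed as percent of untreated control. IC50 read graphically from the dose-response plot. Three independent experiments in octuplicate.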

Capan-2 = test: Cytotoxicity against human Capan2 cells assessed as reduction in cell viability after 48 hrs in presence of 10% fetal calf serum by MTS assay; type: functional, cell-based
In short: (§2)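 Cells in exponential growth, 3×10^3 per well, in medium with 10% FCS. Capan-2, PaCa3, MDA-MB 231, SUM 159 and PC3 were grown in DMEM/Ham's F12 with glutamine 2 mM and insulin 10 µg/ml. U87 was grown in EMEM and LNCaP in RPMI, each with glutamine. Compound 0.1–100 µM, continuous exposure (24 h; 48 h for the 48 h lines). MTS, OD 490 nm. IC50 read graphically. Three independent experiments in octuplicate.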

[4] = Cytotoxicity against human MDA-MB-231 cells assessed as reduction in cell viability after 24 hrs in presence of 10% fetal calf serum by MTS assay; type: functional, cell-based; details: MDA-MB-231, 24 h; in short: as §2
[5] = Cytotoxicity against human LNCAP cells assessed as reduction in cell viability after 24 hrs in presence of 10% fetal calf serum by MTS assay; type: functional, cell-based; in short: as §2
[6] = Cytotoxicity against human PC3 cells assessed as reduction in cell viability after 24 hrs in presence of 10% fetal calf serum by MTS assay; type: functional, cell-based; details: PC-3, 24 h; in short: as §2
[7] = Cytotoxicity against human U87 cells assessed as reduction in cell viability after 24 hrs in absence of 10% fetal calf serum by MTS assay; type: functional, cell-based, U-87MG ATCC; details: U-87 MG; in short: as §1
[8] = Cytotoxicity against human LNCAP cells assessed as reduction in cell viability after 24 hrs in absence of 10% fetal calf serum by MTS assay; type: functional, cell-based; in short: as §1
Paca3 [9] = test: Induction of apoptosis in human Paca3 cells at 25 uM after 24 hrs in presence of 10% fetal calf serum by TUNEL assay; type: functional, cell-based
In short: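 PaCa3 cells in serum medium, exposed 24 h (10, 25, 50 μM tested). Cells fixed in 1% formaldehyde, held in 70% ethanol, permeabilized with 0.1% Triton X-100. TdT/FITC-dUTP labelling 90 min at 37 °C, then propidium iodide 2.5 μg/ml with RNase. Percent apoptotic cells by flow cytometry.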

[10] = Induction of apoptosis in human Paca3 cells assessed as late apoptotic cells in presence of 10% fetal calf serum at 25 uM after 24 hrs by annexin V-FITC/propidium iodide staining-based flow cytometry (reference value: 4 +/- 0.8%); type: functional
[11] = Induction of apoptosis in human Paca3 cells assessed as early apoptotic cells in absence of 10% fetal calf serum at 10 uM after 24 hrs by annexin V-FITC/propidium iodide staining-based flow cytometry (reference value: 3.5 +/- 0.7%); type: functional
[12] = Induction of apoptosis in human Paca3 cells assessed as late apoptotic cells in absence of 10% fetal calf serum at 10 uM after 24 hrs by annexin V-FITC/propidium iodide staining-based flow cytometry (reference value: 4.6 +/- 0.5%); type: functional
[13] = target: Sigma non-opioid intracellular receptor 1 (Rattus norvegicus) (UniProt Q9R0C9); test: Antagonist activity at sigma 1 receptor in rat PC12 cells assessed as inhibition of NGF-induced neurite outgrowth at 2.5 to 10 uM after 96 hrs; type: cell-based; details: PC-12
In short: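 PC12 cells grown in RPMI 1640 with 10% heat-inactivated horse serum and 5% FBS. Differentiation ran in medium with 0.5% serum plus NGF 2.5 ng/ml, with compound at 0–10 μM for 96 h. Neurite outgrowth was scored. Data are mean±sem of at least 5 experiments, each in triplicate.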

[14] = target: Sigma non-opioid intracellular receptor 1 (Rattus norvegicus) (UniProt Q9R0C9); test: Antagonist activity at sigma 1 receptor in rat PC12 cells assessed as inhibition of PRE-084-mediated NGF-induced neurite outgrowth at 0.25 to 2.5 uM after 96 hrs; type: cell-based; details: PC-12
In short: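 PC12 cells in differentiation medium with NGF 2.5 ng/ml. The S1R agonist PRE-084 (5, 10, 25 μM; 10 mM stock in apyrogenic water) was given alone or with compound at 0.25 or 2.5 μM. NGF-induced neurite outgrowth was scored. Data are mean±sem of at least 5 experiments, each in triplicate.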

SUM-159-PT = test: Cytotoxicity against human SUM159 cells assessed as reduction in cell viability after 48 hrs in presence of 10% fetal calf serum by MTS assay; type: functional, cell-based; in short: as §2
MDA-MB-231 = test: Cytotoxicity against human MDA-MB-231 cells assessed as reduction in cell viability after 48 hrs in presence of 10% fetal calf serum by MTS assay; type: functional, cell-based; in short: as §2
U-87MG ATCC = test: Cytotoxicity against human U87 cells assessed as reduction in cell viability after 48 hrs in presence of 10% fetal calf serum by MTS assay; type: functional, cell-based; in short: as §2
LNCaP = test: Cytotoxicity against human LNCAP cells assessed as reduction in cell viability after 48 hrs in presence of 10% fetal calf serum by MTS assay; type: functional, cell-based; in short: as §2
PC-3 = test: Cytotoxicity against human PC3 cells assessed as reduction in cell viability after 48 hrs in presence of 10% fetal calf serum by MTS assay; type: functional, cell-based; in short: as §2
[15] = Induction of apoptosis in human Paca3 cells assessed as viable cells in presence of 10% fetal calf serum at 25 uM after 24 hrs by annexin V-FITC/propidium iodide staining-based flow cytometry (reference value: 89.9 +/- 0.1%); type: functional
[16] = Induction of apoptosis in human Paca3 cells assessed as viable cells in absence of 10% fetal calf serum at 10 uM after 24 hrs by annexin V-FITC/propidium iodide staining-based flow cytometry (reference value: 91.1 +/- 0.7%); type: functional
Paca3 [17] = test: Induction of apoptosis in human Paca3 cells assessed as cleaved form of caspase 3 at 10 uM after 24 hrs in absence of 10% fetal calf serum by Western blot analysis; type: functional, cell-based
In short: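 PaCa3 cells starved 24 h without FCS, then exposed to 10 μM. Cleaved caspase 3 detected by western blot. Membranes blocked with 5% milk in T-TBS, primary antibody overnight at 4 °C, then secondary antibody, chemiluminescent detection.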

Sigma non-opioid intracellular receptor 1 (Rattus norvegicus), sequence (Q9R0C9 whole entry): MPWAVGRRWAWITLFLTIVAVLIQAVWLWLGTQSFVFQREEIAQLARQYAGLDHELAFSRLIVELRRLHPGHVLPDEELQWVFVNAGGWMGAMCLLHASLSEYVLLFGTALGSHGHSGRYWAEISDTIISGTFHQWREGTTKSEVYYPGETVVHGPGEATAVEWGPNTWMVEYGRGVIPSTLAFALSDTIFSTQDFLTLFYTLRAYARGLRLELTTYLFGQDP
Sigma non-opioid intracellular receptor 1, sequence (Q60492 whole entry): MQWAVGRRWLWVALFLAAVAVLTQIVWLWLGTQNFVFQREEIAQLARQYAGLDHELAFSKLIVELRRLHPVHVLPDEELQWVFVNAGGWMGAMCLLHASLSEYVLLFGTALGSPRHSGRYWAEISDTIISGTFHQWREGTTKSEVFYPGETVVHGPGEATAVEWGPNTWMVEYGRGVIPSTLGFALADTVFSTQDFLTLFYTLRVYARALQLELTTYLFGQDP

With `C/C(=C\CN1CCC(Cc2ccccc2)CC1)c1ccc2ccccc2c1` the Ki [1] was 0.012 µM, the Ki [2] was 0.022 µM and the IC50 [3] was 7 µM. For the same compound, the Activity (Capan-2) was “Active”, the IC50 [4] was 64.9 µM and the IC50 [5] was 61.1 µM. The IC50 [6] was 50.6 µM, the IC50 [7] was 10.5 µM and the IC50 [8] was 9.58 µM. The Activity (Paca3 [9]) was “Active”, the Activity [10] was 34.1% and the Activity [11] was 10.9%. The Activity [12] was 17.2%, the inhibition [13] was “Active” and the inhibition [14] was “Active”. The Activity (SUM-159-PT) was “Active”, the Activity (MDA-MB-231) was “Active” and the Activity (U-87MG ATCC) was “Active”. For the same compound, the Activity (LNCaP) was “Active”, the Activity (PC-3) was “Active” and the Activity [15] was 22.4%. For the same compound, the Activity [16] was 71.6% and the Activity (Paca3 [17]) was “Active”.
